Rows were chosen to be rich in hits. Some 2.2% of all compounds tested hit in one or more screens of this group.
Runt-SMMHC FRET: inhibitors of RUNX1 Runt–CBFb-SMMHC binding, primary screen, biochemical, FRET, Cerulean-Runt, Venus-CBFb-SMMHC, uHTS; Runt-related transcription factor 1 (Homo sapiens) + Core-binding factor subunit beta …; Cerulean-Runt/Venus-CBFb-SMMHC FRET ratio 530/480, 1 h; inhibition, % at 20 µM; hit rate 0.74% among 220,000; AID 1434, 2008;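 active = mean inhibition across duplicate retests at 20 µM reaching about 50%, limit read from the data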;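 note: 0% = DMSO wells and 100% = wells with excess untagged CBFb-SMMHC; inhibitors lower the FRET ratio by blocking Runt binding to CBFb-SMMHC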
Runt-CBFb FRET: inhibitors of RUNX1 Runt–CBFb binding, primary screen, biochemical, FRET, Cerulean-Runt, Venus-CBFb, uHTS; hit rate 0.46% among 220,000; Runt-related transcription factor 1 (Homo sapiens) + Core-binding factor subunit beta …; Cerulean-Runt/Venus-CBFb FRET ratio 530/480, 1 h; inhibition, % at 20 µM; AID 1496, 2009;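 active = inhibition over about 50% at 20 µM in the single-dose screen, limit read from the data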;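 note: 0% = DMSO wells and 100% = excess unlabeled CBFb competitor control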
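Assay system: Cerulean-Runt domain fusion protein, energy donor; Signal: fluorescence energy transfer, 422 nm excitation, 530/480 nm emission; Timing: 1 h compound exposure, room temperature; Control set: unlabeled CBFb; Medium: Tris buffer pH 7.5 with salts and BSA; Compound: single test concentration of 20 µM, 1% DMSO final; Probe or stimulus: Venus-CBFb 100 nM.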
Hck-Nef inh: inhibitors of Nef-activated human Hck kinase, primary screen, biochemical, Z-Lyte FRET, 384-well, Hck-YEEI; Tyrosine-protein kinase HCK (Homo sapiens), P08631; Recombinant Hck-YEEI plus Nef, Z-Lyte FRET kinase assay; inhibition, % at 20 µM; hit rate 0.68% among 220,000; AID 463187, 2010;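 active = Hck-Nef kinase inhibition above about 50%, limit read from the data; inactive = inhibition below that limit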;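 note: 0% = DMSO with Hck plus Nef and 100% = Hck alone without Nef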
Target sequence (P08631 whole entry, looked up): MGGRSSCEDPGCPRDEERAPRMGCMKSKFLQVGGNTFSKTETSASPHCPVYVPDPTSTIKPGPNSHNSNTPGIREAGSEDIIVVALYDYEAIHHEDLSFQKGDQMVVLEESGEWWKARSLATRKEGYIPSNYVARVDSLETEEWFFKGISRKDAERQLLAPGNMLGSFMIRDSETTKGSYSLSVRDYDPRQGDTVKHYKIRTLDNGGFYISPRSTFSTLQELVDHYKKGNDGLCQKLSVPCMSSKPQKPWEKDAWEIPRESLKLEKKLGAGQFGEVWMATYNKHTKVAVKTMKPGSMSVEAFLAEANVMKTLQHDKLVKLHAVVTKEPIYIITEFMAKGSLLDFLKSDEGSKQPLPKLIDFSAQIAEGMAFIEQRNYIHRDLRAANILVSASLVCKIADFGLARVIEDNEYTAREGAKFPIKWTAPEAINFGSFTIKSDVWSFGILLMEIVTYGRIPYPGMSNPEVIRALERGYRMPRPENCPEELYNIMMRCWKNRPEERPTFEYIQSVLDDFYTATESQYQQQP
RanGTP-Impb inh: inhibitors of RanGTP-importin-beta interaction, primary screen, biochemical, FRET, CFP-Ran, YFP-importin-beta, homogeneous | hit rate 1.1% among 300,000 | inhibition, % (test concentration not listed) | Ran GTPase (GTP-bound) - importin-beta complex | AID 2216, 2009 | cell-free CFP-Ran/YFP-importin-beta FRET ratio;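 active = more than half of the replicate wells show a fall in the fluorescence ratio signal beyond about 16%, limit read from the data, passing the limit was not always enough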;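 note: 0% = DMSO wells and 100% = Ran loaded with GDP instead of GTP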
eIF4E-4G inh: eIF4E–eIF4G protein interaction inhibitors, primary screen, biochemical, uHTS, TR-FRET, eIF4GI fragment. Eukaryotic translation initiation factor 4E (Mus musculus) + Eukaryotic translation …. hit rate 0.37% among 220,000. inhibition, % at 21.7 µM. TR-FRET eIF4E-eIF4GI(517-606) binding, 2 h;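 active = inhibition above about 30%, limit read from the data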;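 note: 0% = full FRET control wells and 100% = background wells lacking eIF4GI fragment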
PERK inhibitor: block of dimerizer-induced PERK translation repression, primary screen, PERK inhibitor project, CHO PERK-DD cells, SEAP luminescence, HTS; Eukaryotic translation initiation factor 2-alpha kinase 3 (Homo sapiens), Q9NZJ5; CHO PERK-DD fusion, SEAP luminescence translation reporter; inhibition, % at 5.6 µM; hit rate 0.17% among 220,000;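 active = inhibition above the mean inhibition of all tested compounds plus 3 SD, set separately per screening campaign, cut at about 2.9% in these data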;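 note: PERK kinase domain activated by AP20187 dimerizer at 100 nM; 0% = DMSO with dimerizer and 100% = rapamycin at 8.4 µM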
* hit, by the source's call; ? = inconclusive; . = no result shown.

SMILES | Runt-SMMHC FRET | Runt-CBFb FRET | Hck-Nef inh | RanGTP-Impb inh | eIF4E-4G inh | PERK inhibitor
Cc1c(Cl)c(=O)n2c(=O)c(Cl)c(C)n12 | 86* | 21 | -68 | 128* | 3 | 2
CCOc1cc(-c2cc(-c3ccccc3)nc(N)c2C#N)ccc1O | -4 | 1 | -1 | 7 | -8 | -1
CS/C(=C\[N+](=O)[O-])Nc1ccc(Cl)cc1 | 0 | 2 | 1 | 3 | 0 | 0
CC(C(=O)N1CCN(c2ccccc2)CC1)N1C(=O)C2CC=CCC2C1=O (stereo not drawn) | -14 | -1 | 0 | -4 | -3 | 0
COCCN(C(=O)COC(=O)CCc1ccc(OC)cc1)c1c(N)n(Cc2ccccc2)c(=O)[nH]c1=O | . | . | . | 2 | . | .
O=C(COc1ccc2c3c(c(=O)oc2c1)CCC3)NCc1ccccn1 | . | . | . | 4 | . | .
Cc1cc(C=C2C(=O)c3ccccc3C2=O)c(C)n1-c1ccccc1 | -89 | -13 | -1 | -2 | 6 | 0
COc1cc(/C=N/NC(=O)c2cccc(NC(=O)c3ccccc3C)c2)ccc1O | . | . | . | -2 | . | .
CCOc1ccc(NC(=O)CCC(=O)O)cc1 | 0 | 2 | 1 | 24* | 3 | 1
NC(=O)c1c(NC(=O)c2ccc(S(=O)(=O)N3CCOCC3)cc2)sc2c1CCCCC2 | -32 | -4 | 2 | 2 | 5 | 0
N=c1c(S(=O)(=O)c2ccc(Cl)cc2)cc2c(=O)n3ccccc3nc2n1Cc1ccco1 | . | . | . | 96* | . | .
COc1ccc(C)cc1Nc1nnc(C)c(=O)[nH]1 | 3 | 1 | 5 | -5 | 3 | 3
CN1/C(=C\C(=O)COC(=O)c2ccco2)C(C)(C)c2ccccc21 | 1 | -1 | -4 | ? | 1 | 0
COc1ccc(CN2C(=O)c3cccnc3C2Nc2cc(Cl)ccc2OC)cc1 (stereo not drawn) | -28 | -7 | 0 | 8 | 99* | 0
NC(=S)c1cc2ccc(O)cc2oc1=O | 82* | 9 | 19 | 147* | -5 | 0
O=C(Nc1ccccc1)c1ccc2nc(-c3ccco3)c(-c3ccco3)nc2c1 | -31 | 1 | 10 | 36* | 0 | 0
CCCCN(C)C(=S)Nc1ccsc1C(=O)OC | -5 | 1 | 19 | -1 | -1 | 0
Cc1cc(=O)oc2c(CN3CCN(C)CC3)c(O)c(Cl)cc12 | 136* | 97* | 106* | 14 | 4 | 1
O=C(O)c1c2c(nc3ccccc13)/C(=C/c1ccc(O)cc1)CC2 | 86* | 20 | -19 | -10 | 9 | 1
CCOCCn1c(CN2CCN(C)CC2)nc2c1c(=O)n(C)c(=O)n2C | -1 | -1 | 21 | 0 | 90* | .
Cc1cccn2c(=O)c3cc(C(=O)NCC4CCCO4)c(=N)n(CCN4CCOCC4)c3nc12 (stereo not drawn) | 79* | 125* | 12 | 106* | . | -1
COc1ccc(-n2c(NC(=O)c3ccc(Br)o3)c(C#N)c3nc4ccccc4nc32)cc1 | 44 | 88* | 18 | 155* | -2 | -1
CC12CCC(=O)N1C(C(=O)OCC(=O)Nc1cccc(Br)c1)CS2 (stereo not drawn) | 0 | 1 | 17 | -3 | 2 | 0
CCC(=O)Oc1ccc2c(c1)OC1(OC(C)=O)OC(C)CC1=C2C (stereo not drawn) | 14 | 10 | 157* | 1 | 2 | 1
CN(C)c1ncc(S(=O)(=O)c2ccccc2)c(N)n1 | -10 | 1 | 1 | 0 | 0 | 2
SMILES | Runt-SMMHC FRET | Runt-CBFb FRET | Hck-Nef inh | RanGTP-Impb inh | eIF4E-4G inh | PERK inhibitor
CCCn1nc(NC(=O)CC)c2cc3cccc(C)c3nc21 | . | . | . | 55* | . | .
CC(C)(C)NC(=O)/C=C/c1ccc(C(F)(F)F)cc1 | 3 | -4 | 7 | -1 | 1 | 1
CC1(C)CC(=O)C2=C(C1)NC(=O)NC2c1ccccc1 (stereo not drawn) | 12 | 4 | 8 | -2 | 0 | 1
COc1cccc(N=c2oc3cc(O)ccc3cc2C(=O)NCC2CCCO2)c1 (stereo not drawn) | 90* | 52* | 82* | 180* | 5 | 0
CC1(C)CC(=O)c2cnc3c(C#N)cnn3c2C1 | -2 | 0 | -7 | 115* | 7 | 2
O=c1c(O)c(-c2cccs2)oc2ccc(Cl)cc12 | 58* | 7 | 1 | 18* | 4 | 1
O=C(O)c1ccc(-n2c(=O)c3ccccc3c3ccccc3c2=O)cc1 | -6 | 2 | 23 | 0 | 2 | 1
COc1ccc(OC)c(C2C3=C(CCCC3=O)Nc3c2c(=O)n(C)c(=O)n3C)c1 (stereo not drawn) | 73* | 33 | 6 | 3 | 11 | 0
C/C(=N/NC(N)=S)c1cc2ccc(O)cc2oc1=O | 84* | 10 | 187* | 152* | 2 | 2
Cc1onc(-c2c(F)cccc2Cl)c1C(=O)OCN1C(=O)c2ccccc2C1=O | -1 | -1 | -8 | 0 | 1 | -1
Cc1sc2ncnc(NCC(C)(C)N3CCOCC3)c2c1C | 0 | 2 | 0 | 2 | -1 | -2
Nc1c(C(=O)NC2CCCC2)c2nc3ccccc3nc2n1N | 46 | 14 | 4 | 39* | -8 | 0
CCOc1cc(C2C3=C(CCCC3=O)N(C)C3=C2C(=O)CCC3)cc(Cl)c1O | 50 | 14 | 7 | 6 | -3 | 0
Cc1ccc(N=Cc2nc(-c3ccc(C)cc3)oc2O)cc1 | -16 | -14 | 6 | 8 | 66* | 1
Cc1c(NC(=O)C(C)Oc2ncnc3ccccc23)c(=O)n(-c2ccccc2)n1C (stereo not drawn) | -1 | 0 | -1 | -3 | -2 | 1
NNc1nc(-c2ccccc2)c2cc(Br)ccc2n1 | . | . | . | -4 | . | .
COc1ccc2o/c(=N\O)c(C(=O)Nc3ccc(C)cc3)cc2c1 | 63* | 21 | 18 | 4 | 3 | 3
CC(C)n1c(SCC(=O)N2CCN(C(=O)c3ccco3)CC2)nc2c1c(=O)n(C)c(=O)n2C | 1 | -1 | 25 | 2 | -12 | 0
Cc1ccc2cc3c(NC(=O)C(C)C)nn(C)c3nc2c1 | -12 | -2 | 8 | 8 | 2 | -2

Screening data (PubChem BioAssay)
